Results on seven compounds are retold here after ChEMBL document CHEMBL1148383, “Semisynthetic macrolide antibacterials derived from tylosin. Synthesis and structure-activity relationships of novel desmycosin analogues” (J Med Chem, 2004).

Common to all, as to type: functional
Assay [1] deals with Staphylococcus aureus. The assay can be described thus: Antibacterial activity against Staphylococcus aureus PSCB-0330. In short, it runs like this:
(§1)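 MICs were determined by broth microdilution following NCCLS guidelines. The test panel includes erythromycin-susceptible strains and erythromycin-resistant strains with constitutive or inducible MLSB phenotypes or with efflux resistance.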

The test system of another assay is Enterococcus faecalis. Briefly: Antibacterial activity against Enterococcus faecalis ATCC 29212. In short, it runs like this: as §1
In assay [2] the test system is Staphylococcus aureus. Briefly: Antibacterial activity against Staphylococcus aureus PSCB-0331. In short, it runs like this: as §1
A further assay has as its system Escherichia coli. The assay can be described thus: Antibacterial activity against Escherichia coli ATCC […]. In short, it runs like this:
as §1

For assay [3], the system named is Streptococcus pyogenes. Briefly: Antibacterial activity against Streptococcus pyogenes PSCB-0543. In short, it runs like this: as §1
Another assay deals with Haemophilus influenzae. The assay can be described thus: Antibacterial activity against Haemophilus influenzae ATCC 49247. In a few lines:
as §1

The next assay concerns Streptococcus pneumoniae. The assay can be described thus: Antibacterial activity against Streptococcus pneumoniae PSCB-0541. In short, it runs like this:
as §1

In assay [4] the test system is Staphylococcus aureus. Briefly: Antibacterial activity against Staphylococcus aureus ATCC 13709. In short, it runs like this:
as §1

Assay [5] has as its system Staphylococcus aureus. Briefly: Antibacterial activity against Staphylococcus aureus PSCB-0538. In short, it runs like this:
as §1

The subject of assay [6] is Streptococcus pyogenes. The assay can be described thus: Antibacterial activity against Streptococcus pyogenes PSCB-0545. In short, it runs like this:
as §1

≈ marks a conversion by molar mass, not a printed value.

For the compound `CC[C@H]1OC(=O)C[C@@H](O)[C@H](C)[C@@H](OC2OC(C)C(O)C(N(C)C)C2O)[C@@H](C/C=C/C(=O)OC)C[C@@H](C)C(=O)/C=C/C(C)=C/[C@@H]1COC1OC(C)C(O)C(OC)C1OC` (some centres undefined), the MIC in the assay with Staphylococcus aureus [1] was more than 128 µg/mL; against Enterococcus faecalis, 0.5 µg/mL (≈ 0.604 µM); with Staphylococcus aureus [2], 0.5 µg/mL (≈ 0.604 µM); against Escherichia coli, more than 128 µg/mL; with Streptococcus pyogenes [3], 0.5 µg/mL (≈ 0.604 µM); against Haemophilus influenzae, 16 µg/mL (≈ 19.3 µM). Besides, the MIC was determined as 2 µg/mL (≈ 2.42 µM) against Streptococcus pneumoniae, 0.5 µg/mL (≈ 0.604 µM) in the assay on Staphylococcus aureus [4], 0.5 µg/mL (≈ 0.604 µM) against Staphylococcus aureus [5] and 0.5 µg/mL (≈ 0.604 µM) in the assay on Streptococcus pyogenes [6].

`CC[C@H]1OC(=O)CC2(O)C(C=O)[C@@H](C[C@@H](C)C(=O)/C=C/C(C)=C/[C@@H]1CO[C@@H]1O[C@@H](C)[C@@H](O)[C@@H](OC)[C@@H]1OC)[C@H](O[C@@H]1O[C@@H](C)[C@@H](O)[C@@H](N(C)C)[C@H]1O)[C@H]2C` (some centres undefined): the MIC was more than 128 µg/mL against Staphylococcus aureus [1]; 16 µg/mL (≈ 20.8 µM) with Enterococcus faecalis; 64 µg/mL (≈ 83.1 µM) against Staphylococcus aureus [2]; more than 128 µg/mL with Escherichia coli; 64 µg/mL (≈ 83.1 µM) against Streptococcus pyogenes [3]; 64 µg/mL (≈ 83.1 µM) in the assay on Haemophilus influenzae. In addition, the MIC against Streptococcus pneumoniae, with Staphylococcus aureus [4], against Staphylococcus aureus [5] and in the assay with Streptococcus pyogenes [6] was 32 µg/mL (≈ 41.6 µM) each time.

In the case of `CCOC(=O)/C=C/C[C@H]1C[C@@H](C)C(=O)/C=C/C(C)=C/[C@H](COC2OC(C)C(O)C(OC)C2OC)[C@@H](CC)OC(=O)C[C@@H](O)[C@H](C)[C@H]1OC1OC(C)C(O)C(N(C)C)C1O` (some centres undefined), the MIC against Staphylococcus aureus [1] was more than 128 µg/mL; against Enterococcus faecalis it was 1 µg/mL (≈ 1.19 µM); against Staphylococcus aureus [2], 0.25 µg/mL (≈ 0.297 µM); against Escherichia coli, more than 128 µg/mL; in the assay on Streptococcus pyogenes [3], 0.5 µg/mL (≈ 0.594 µM); against Haemophilus influenzae, 4 µg/mL (≈ 4.75 µM). For the same compound, the MIC in the assay on Streptococcus pneumoniae worked out at 2 µg/mL (≈ 2.38 µM); with Staphylococcus aureus [4] it was 0.5 µg/mL (≈ 0.594 µM); against Staphylococcus aureus [5] it was 0.25 µg/mL (≈ 0.297 µM); against Streptococcus pyogenes [6], 1 µg/mL (≈ 1.19 µM).

Regarding `CCOC(=O)/C=C/C[C@H]1C[C@@H](C)C(=O)/C=C/C(C)=C/[C@H](COC2OC(C)C(O)C(OC)C2OC)[C@@H](CC)OC(=O)C[C@@H](OC(=O)Cc2ccc([N+](=O)[O-])cc2)[C@H](C)[C@H]1OC1OC(C)C(O)C(N(C)C)C1O` (some centres undefined), the MIC in the assay on Staphylococcus aureus [1] was more than 128 µg/mL; with Enterococcus faecalis it was 2 µg/mL (≈ 1.99 µM); with Staphylococcus aureus [2], 0.5 µg/mL (≈ 0.497 µM); in the assay with Escherichia coli, more than 128 µg/mL; with Streptococcus pyogenes [3], 2 µg/mL (≈ 1.99 µM); in the assay with Haemophilus influenzae, 8 µg/mL (≈ 7.96 µM). Moreover, the MIC against Streptococcus pneumoniae is 4 µg/mL (≈ 3.98 µM); in the assay on Staphylococcus aureus [4], less than 0.25 µg/mL; in the assay with Staphylococcus aureus [5] it was 0.25 µg/mL (≈ 0.249 µM); in the assay on Streptococcus pyogenes [6], 0.5 µg/mL (≈ 0.497 µM).

Regarding `CC[C@H]1OC(=O)C[C@@H](OC(C)=O)[C@H](C)[C@@H](OC2OC(C)C(O)C(N(C)C)C2O)[C@@H](CC=O)C[C@@H](C)C(=O)/C=C/C(C)=C/[C@@H]1COC1OC(C)C(O)C(OC)C1OC` (some centres undefined), the MIC with Staphylococcus aureus [1] is more than 128 µg/mL; against Enterococcus faecalis it was 8 µg/mL (≈ 9.83 µM); with Staphylococcus aureus [2], 2 µg/mL (≈ 2.46 µM); with Escherichia coli it was more than 128 µg/mL; in the assay on Streptococcus pyogenes [3], 2 µg/mL (≈ 2.46 µM); in the assay with Haemophilus influenzae it was 32 µg/mL (≈ 39.3 µM). Further, the MIC was 2 µg/mL (≈ 2.46 µM) in the assay with Streptococcus pneumoniae, 1 µg/mL (≈ 1.23 µM) with Staphylococcus aureus [4], 8 µg/mL (≈ 9.83 µM) against Staphylococcus aureus [5] and 2 µg/mL (≈ 2.46 µM) in the assay on Streptococcus pyogenes [6].

`CC[C@H]1OC(=O)C[C@H](O)[C@H](C)[C@@H](OC2OC(C)C(O)C(N(C)C)C2O)[C@@H](C/C=C/C(=O)OC)C[C@@H](C)C(=O)/C=C/C(C)=C/[C@@H]1COC1OC(C)C(O)C(OC)C1OC` (some centres undefined): the MIC against Staphylococcus aureus [1] and against Escherichia coli was more than 128 µg/mL each time.

As for `CC[C@H]1OC(=O)C[C@@H](O)[C@H](C)[C@@H](OC2OC(C)C(O)C(=O)C2O)[C@@H](CC=O)C[C@@H](C)C(=O)/C=C/C(C)=C/[C@@H]1COC1OC(C)C(O)C(OC)C1OC` (some centres undefined), the MIC against Staphylococcus aureus [1] and against Escherichia coli was more than 128 µg/mL in each case.
